Broadly, the Cmax is the peak of the concentration-time curve. A word on the AUC(0-t): it is the area under the concentration-time curve up to a stated or last time point. Read a high AUC(0-t) as more exposure.

Like-named read-outs stand apart in the source and are kept apart here.

This is an account of results in publication PMC7591420 (Targeted Oncology, 2020).

One data set concerns patients. Particulars: cited from earlier work.
Data set [1] deals with patients with advanced solid tumors. The data set is classed as in vivo, human. Particulars: all cohorts. In outline:
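Open-label, non-randomized multicenter escalation plus expansion, 28-day cycles. PI3K inhibitor 0.2–0.8 mg/kg IV over 1 h on days 1, 8, 15 or 1, 8, 15, 22 (max 65 mg); MEK inhibitor 30–50 mg BID orally, continuous from day 4 or 4 days on/3 off from day 6. DLTs assessed in cycle 1; adverse events graded by NCI CTCAE v4.0.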

A short description of data set [2]: Plasma pharmacokinetics of copanlisib. The class given is in vivo, human. The conditions noted are these: for Cmax / AUC(0-t): human, plasma, intravenous, cycle 1 day 1, copanlisib alone, geometric mean (% CV); for AUC(0-t): AUC(0–25).
For data set [3], the system named is patients with solid tumors. Particulars: intravenous monotherapy; cited from earlier work.
For data set [4] the following is noted: copanlisib 0.4 mg/kg as monotherapy; cited from earlier work.
Data set [5] can be described thus: Plasma pharmacokinetics of refametinib. Particulars: for AUC(0-t) / Cmax: human, plasma, oral, cycle 1 day 14, refametinib alone, geometric mean (% CV); for AUC(0-t): AUC(0–8). The data set is classed as in vivo, human.
Data set [6] deals with patients with advanced cancer. Particulars: cited from earlier work.
Setting [7] is: 0.4 mg/kg, cohort 2C: copanlisib 0.4 mg/kg weekly, refametinib 30 mg BID.
[8] abbreviates: 0.4 mg/kg, expansion cohort: copanlisib 0.4 mg/kg weekly, refametinib 30 mg BID.
Setting [9] is: 30 mg, cohort 2C: copanlisib 0.4 mg/kg weekly, refametinib 30 mg BID.
Where [10] appears, read: 30 mg, expansion cohort: copanlisib 0.4 mg/kg weekly, refametinib 30 mg BID.

With `O=C(NOCCO)c1cc(CN2OCCCC2=O)c(F)c(F)c1Nc1ccc(I)cc1F` [RO4987655], the “incidence of ophthalmologic toxicities” value in the data set on patients is 27%.
As for `COc1c(OCCCN2CCOCC2)ccc2c1N=C(NC(=O)c1cnc(N)nc1)N1CCN=C21` [copanlisib], in data set [1] (N = 64), the “Patients with dose modifications attributed to copanlisib-related TEAEs” value worked out at 39.1%. For the same compound, the “Patients with TEAEs considered related to copanlisib” value in data set [1] (N = 64, given with refametinib) amounted to 93.8%. Moreover, the Cmax is 126 ng/mL in data set [2] (0.2 mg/kg, cohort 1: copanlisib 0.2 mg/kg 3 weeks on/1 week off, refametinib 30 mg BID); 241 ng/mL in data set [2] (setting [7]); 312 ng/mL in data set [2] (setting [8]); 189 ng/mL in data set [2] (cohort 2). Moreover, the values for the AUC(0-t) in data set [2] (setting [7]) and in data set [2] (setting [8]) were 725 ng·h/mL and 890 ng·h/mL, respectively. Also, the “median time of Cmax, range over cohorts” value in data set [2] (single infusion 0.2–0.8 mg/kg, cycle 1, day 1) fell in the range of 0.50 to 1.03 h. For the same compound, in data set [2] (within each cohort), the “copanlisib Cmax and AUC(0–25), day 1 (alone) versus day 15 (with refametinib)” value is “comparable between day 1 and day 15”. Also, the “maximum tolerated dose (MTD), single agent” value in data set [3] is 0.8 mg/kg. Further, the “activity of 0.4 mg/kg versus 0.8 mg/kg” value in data set [4] is recorded as “less active than 0.8 mg/kg”.
With `COc1cc(F)c(F)c(Nc2ccc(I)cc2F)c1NS(=O)(=O)C1(C[C@H](O)CO)CC1` [refametinib], the “Patients with dose modifications attributed to refametinib-related TEAEs” value in data set [1] (N = 64) is listed as 53.1%. Besides, in data set [1] (N = 64, given with copanlisib), the “Patients with TEAEs considered related to refametinib” value turned out to be 95.3%. For the same compound, the AUC(0-t) worked out at 2510 ng·h/mL in data set [5] (30 mg, cohort 1: copanlisib 0.2 mg/kg 3 weeks on/1 week off, refametinib 30 mg BID); 3750 ng·h/mL in data set [5] (30 mg, cohort 2B: copanlisib 0.6 mg/kg 3 weeks on/1 week off, refametinib 30 mg BID); 4770 ng·h/mL in data set [5] (setting [9]); 4530 ng·h/mL in data set [5] (30 mg, cohort 3A: copanlisib 0.8 mg/kg 3 weeks on/1 week off, refametinib 30 mg BID); 5310 ng·h/mL in data set [5] (setting [10]); 5110 ng·h/mL in data set [5] (cohort 2). The values for the Cmax in data set [5] (setting [9]), in data set [5] (setting [10]) and in data set [5] (cohort 2) were 873 ng/mL, 845 ng/mL and 943 ng/mL, respectively. Moreover, the “median time of Cmax, range over cohorts” value in data set [5] (multiple doses of refametinib 30 mg or 50 mg BID) was 1.50 to 4.00 h. Besides, the “MTD, single agent” value in data set [6] (oral, twice daily (BID), monotherapy) is reported as 50 mg. Further, the partial response rate in data set [6] (refametinib monotherapy) is 2%. Further, the stable disease in data set [6] (refametinib monotherapy) is reported as 16%.
`CC(=O)Nc1cccc(-n2c(=O)n(C3CC3)c(=O)c3c(Nc4ccc(I)cc4F)n(C)c(=O)c(C)c32)c1` [trametinib]: the “incidence of ophthalmologic toxicities” value with patients (all-cause) is 19%.
